Data set [1] concerns the target T1, M5 (Homo sapiens, UniProt P08912).
T1 sequence (P08912 1-532): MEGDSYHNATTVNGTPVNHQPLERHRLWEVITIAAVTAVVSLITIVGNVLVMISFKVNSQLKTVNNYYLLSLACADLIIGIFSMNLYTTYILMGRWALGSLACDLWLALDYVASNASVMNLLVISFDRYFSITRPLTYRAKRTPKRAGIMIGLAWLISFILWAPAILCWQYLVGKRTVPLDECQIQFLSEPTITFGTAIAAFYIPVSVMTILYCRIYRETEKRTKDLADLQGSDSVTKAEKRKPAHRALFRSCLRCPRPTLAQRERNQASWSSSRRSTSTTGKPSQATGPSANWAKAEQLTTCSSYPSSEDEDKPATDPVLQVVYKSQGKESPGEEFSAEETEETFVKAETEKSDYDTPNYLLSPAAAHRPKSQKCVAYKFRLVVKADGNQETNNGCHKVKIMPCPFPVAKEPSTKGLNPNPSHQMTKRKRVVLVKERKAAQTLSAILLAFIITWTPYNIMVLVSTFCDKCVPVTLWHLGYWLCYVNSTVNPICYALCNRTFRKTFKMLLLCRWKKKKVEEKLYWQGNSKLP
The format is cell-based. The conditions noted are these: single point 10 µM, M5-CHO cells.

Data set [2] addresses T1, M5. In words: M5 PAM activity, mobilization of intracellular calcium in M5 CHO cells. The data set is classed as cell-based. A general note: Calcium flux is commonly read through the fluorescence of an indicator in the cells.
The target of data set [3] is T2, M3 (Homo sapiens, UniProt P20309). The experiment in a line: 30 µM fold-shift selectivity assay, M3. The data set is classed as cell-based. In outline: (§1)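 Intracellular calcium mobilization in CHO cells expressing the receptor. Test compound at a fixed 30 µM, read as the fold-shift of the acetylcholine concentration-response. Data are means from at least three independent determinations.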
T2 sequence (P20309 whole entry): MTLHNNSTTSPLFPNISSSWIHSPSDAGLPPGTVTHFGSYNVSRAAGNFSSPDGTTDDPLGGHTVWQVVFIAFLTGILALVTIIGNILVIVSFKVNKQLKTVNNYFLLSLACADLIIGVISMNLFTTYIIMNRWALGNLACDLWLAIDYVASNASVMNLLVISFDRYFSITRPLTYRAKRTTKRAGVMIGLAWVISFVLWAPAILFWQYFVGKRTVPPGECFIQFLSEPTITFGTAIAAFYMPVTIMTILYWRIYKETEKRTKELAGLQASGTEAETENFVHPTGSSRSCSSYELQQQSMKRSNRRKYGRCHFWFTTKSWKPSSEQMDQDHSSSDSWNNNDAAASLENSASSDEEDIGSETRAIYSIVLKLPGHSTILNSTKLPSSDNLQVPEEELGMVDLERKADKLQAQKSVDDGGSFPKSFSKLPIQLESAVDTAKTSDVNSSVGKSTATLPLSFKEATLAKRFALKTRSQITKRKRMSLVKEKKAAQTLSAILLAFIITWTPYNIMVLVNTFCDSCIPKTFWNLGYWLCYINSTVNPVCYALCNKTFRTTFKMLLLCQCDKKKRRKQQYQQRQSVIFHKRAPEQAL

In data set [4] the target is T3, M4 (Homo sapiens, UniProt P08173).
T3 sequence (P08173 1-479): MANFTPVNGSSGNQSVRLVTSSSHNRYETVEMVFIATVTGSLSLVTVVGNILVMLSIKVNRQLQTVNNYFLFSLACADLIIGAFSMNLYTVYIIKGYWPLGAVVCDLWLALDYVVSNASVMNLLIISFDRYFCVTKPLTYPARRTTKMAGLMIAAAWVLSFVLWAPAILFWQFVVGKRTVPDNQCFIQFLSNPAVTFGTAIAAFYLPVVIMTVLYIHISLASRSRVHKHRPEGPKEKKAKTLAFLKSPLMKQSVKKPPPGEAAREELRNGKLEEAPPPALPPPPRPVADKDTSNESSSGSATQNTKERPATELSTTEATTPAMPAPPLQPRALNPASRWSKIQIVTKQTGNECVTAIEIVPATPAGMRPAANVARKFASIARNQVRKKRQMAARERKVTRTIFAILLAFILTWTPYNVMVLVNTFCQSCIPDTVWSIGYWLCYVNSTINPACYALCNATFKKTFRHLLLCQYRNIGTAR
In words: 30 µM fold-shift selectivity assay, M4. The format is cell-based. Put shortly: (§2)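 Intracellular calcium mobilization in CHO cells expressing the receptor co-transfected with Gqi5 to couple it to calcium signalling. Test compound at a fixed 30 µM, read as the fold-shift of the acetylcholine concentration-response. Data are means from at least three independent determinations.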

In data set [5] the target is T1, M5. The experiment in a line: Human M5 ACh fold-shift assay at 30 µM. The format is cell-based.
Data set [6] concerns the target T4, M2 (Homo sapiens, UniProt P08172).
T4 sequence (P08172 1-466): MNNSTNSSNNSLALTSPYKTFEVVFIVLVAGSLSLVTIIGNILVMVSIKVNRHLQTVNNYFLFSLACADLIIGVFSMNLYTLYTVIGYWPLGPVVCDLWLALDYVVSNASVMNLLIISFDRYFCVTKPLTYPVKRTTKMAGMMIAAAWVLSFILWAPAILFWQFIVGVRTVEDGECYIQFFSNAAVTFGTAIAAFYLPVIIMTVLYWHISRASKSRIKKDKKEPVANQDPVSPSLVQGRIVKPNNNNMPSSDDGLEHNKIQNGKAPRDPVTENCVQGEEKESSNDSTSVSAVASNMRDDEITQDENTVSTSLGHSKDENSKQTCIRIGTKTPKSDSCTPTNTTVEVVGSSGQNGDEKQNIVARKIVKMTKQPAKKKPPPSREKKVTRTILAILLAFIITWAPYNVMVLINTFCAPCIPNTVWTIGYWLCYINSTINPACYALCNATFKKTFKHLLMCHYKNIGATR
In words: 30 µM fold-shift selectivity assay, M2. The format is cell-based. In outline: as §2

Data set [7] addresses T5, M1 (Homo sapiens, UniProt P11229).
T5 sequence (P11229 1-460): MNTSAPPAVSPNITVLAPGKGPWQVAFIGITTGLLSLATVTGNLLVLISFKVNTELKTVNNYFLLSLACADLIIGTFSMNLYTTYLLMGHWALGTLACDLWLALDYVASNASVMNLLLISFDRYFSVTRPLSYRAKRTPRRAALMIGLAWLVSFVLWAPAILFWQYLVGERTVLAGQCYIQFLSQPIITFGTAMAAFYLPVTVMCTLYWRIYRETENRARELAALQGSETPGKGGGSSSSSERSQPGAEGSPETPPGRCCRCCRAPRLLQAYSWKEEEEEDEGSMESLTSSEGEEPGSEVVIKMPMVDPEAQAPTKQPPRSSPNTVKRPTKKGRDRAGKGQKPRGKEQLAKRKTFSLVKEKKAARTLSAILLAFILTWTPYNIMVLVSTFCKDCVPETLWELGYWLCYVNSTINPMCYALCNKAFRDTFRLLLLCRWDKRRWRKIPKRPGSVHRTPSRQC
The experiment in a line: 30 µM fold-shift selectivity assay, M1. The data set is classed as cell-based. In outline:
as §1

The target of data set [8] is H1 (Homo sapiens, UniProt P35367). The experiment in a line: Ancillary pharmacology panel, H1. The data set is classed as binding. Conditions: same assay panel; significant = >50% inhibition at 10 µM.
Chain of H1 (P35367 whole entry): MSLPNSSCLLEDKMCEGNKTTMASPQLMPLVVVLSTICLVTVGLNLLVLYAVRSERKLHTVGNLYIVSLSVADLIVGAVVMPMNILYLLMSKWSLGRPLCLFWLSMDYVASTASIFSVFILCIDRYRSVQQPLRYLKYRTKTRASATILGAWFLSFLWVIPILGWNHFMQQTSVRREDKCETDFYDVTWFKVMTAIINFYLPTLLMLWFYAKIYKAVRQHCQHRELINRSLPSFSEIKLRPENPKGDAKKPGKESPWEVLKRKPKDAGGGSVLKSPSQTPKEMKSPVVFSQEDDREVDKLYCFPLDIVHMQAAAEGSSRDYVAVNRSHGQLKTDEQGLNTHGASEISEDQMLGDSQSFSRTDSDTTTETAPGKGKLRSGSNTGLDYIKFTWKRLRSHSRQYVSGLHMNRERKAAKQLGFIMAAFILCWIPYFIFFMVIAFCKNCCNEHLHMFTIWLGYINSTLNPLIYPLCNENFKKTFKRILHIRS
A short description of data set [9]: Ancillary pharmacology panel. The format is binding.
Data set [10] has as its target NET (Homo sapiens, UniProt P23975). The experiment in a line: Ancillary pharmacology panel, NET. The data set is classed as binding. The conditions noted are these: same assay panel; significant = >50% inhibition at 10 µM.
In data set [11] the target is T1, M5. The conditions noted are these: read-out: M5 EC50; vs. M2–M5; cited from earlier work.
Data set [12] addresses T5, M1. The conditions noted are these: read-out: M1 EC50, cited from earlier work.
Data set [13] deals with T4, M2. The conditions noted are these: read-out: M2 EC50, cited from earlier work.
Data set [14] deals with T2, M3. The conditions noted are these: read-out: M3 EC50, cited from earlier work.
In data set [15] the target is T3, M4. Conditions: read-out: M4 EC50, cited from earlier work.
The conditions of data set [16]: in words; cited from earlier work.
For data set [17] the following is noted: cited from earlier work.

Read-outs that look alike come from different tables or passages of the source.

Chain of NET (P23975 whole entry): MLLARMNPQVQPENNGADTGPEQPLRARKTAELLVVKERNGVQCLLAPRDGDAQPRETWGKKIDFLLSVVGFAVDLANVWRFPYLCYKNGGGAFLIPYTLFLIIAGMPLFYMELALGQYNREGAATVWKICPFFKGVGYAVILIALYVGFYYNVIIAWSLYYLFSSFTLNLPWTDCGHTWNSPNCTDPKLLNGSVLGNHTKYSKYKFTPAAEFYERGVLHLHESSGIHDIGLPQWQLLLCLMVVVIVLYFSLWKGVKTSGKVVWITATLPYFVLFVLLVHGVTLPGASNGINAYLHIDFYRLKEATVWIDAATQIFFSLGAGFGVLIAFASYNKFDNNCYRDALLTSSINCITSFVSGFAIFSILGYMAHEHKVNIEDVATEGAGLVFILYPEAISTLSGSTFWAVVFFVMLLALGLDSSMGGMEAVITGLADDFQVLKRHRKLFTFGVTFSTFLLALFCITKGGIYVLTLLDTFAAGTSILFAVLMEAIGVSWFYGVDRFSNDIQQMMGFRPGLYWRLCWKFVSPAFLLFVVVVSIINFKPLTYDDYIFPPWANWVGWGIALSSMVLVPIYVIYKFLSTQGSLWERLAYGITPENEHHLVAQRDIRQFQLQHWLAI

`CC1CCCN(COc2ccc3c(c2)C(=O)C(=O)N3Cc2ccc(-c3ccccc3)cc2)C1` (centres unmarked) [10ee]: the “ability to potentiate an EC20 of ACh” value in data set [1] is listed as “did decrease the ACh EC20”.
`CN(C)CCOc1ccc2c(c1)C(=O)C(=O)N2Cc1ccc(-c2ccccc2)cc1` [10gg]: the “ability to potentiate an EC20 of ACh” value in [1] was “did decrease the ACh EC20”.
Take `O=C1C(=O)N(Cc2ccc(-c3ccccc3)cc2)c2ccc(OCCN3CCCC3)cc21` [10kk]: the “ability to potentiate an EC20 of ACh” value in [1] is reported as “did decrease the ACh EC20”.
For `O=C1C(=O)N(Cc2ccc(-c3cccnc3)cn2)c2ccc(OC(F)(F)F)cc21` [21b], in data set [2], the “M5 PAM activity (in words)” value is on record as “devoid of M5 PAM activity”.
`O=C1C(=O)N(Cc2ccc(-c3ccncc3)cn2)c2ccc(OC(F)(F)F)cc21` [21c]: the “M5 PAM activity (in words)” value in [2] is “devoid of M5 PAM activity”.
As for `O=C1C(=O)N(Cc2ccc(-c3ccccc3)nc2)c2ccc(OC(F)(F)F)cc21` [22a], in data set [3], the “effect on M3, fold-shift selectivity” value is “neither 22a nor 27b showed any significant effect”. The “effect on M4, fold-shift selectivity” value in data set [4] is on record as “neither 22a nor 27b showed any significant effect”. For the same compound, in [5], the allosteric agonism is given as ~ 20%. The “effect on M2, fold-shift selectivity” value in data set [6] was “neither 22a nor 27b showed any significant effect”. In addition, the “effect on M1, fold-shift selectivity” value in data set [7] is listed as “neither 22a nor 27b showed any significant effect”.
As to `O=C1C(=O)N(Cc2ccc(Oc3cccc(F)n3)cc2)c2ccc(OC(F)(F)F)cc21` [27b], the “effect on M3, fold-shift selectivity” value in data set [3] is “neither 22a nor 27b showed any significant effect”. In [4], the “effect on M4, fold-shift selectivity” value is “neither 22a nor 27b showed any significant effect”. Also, the “effect on M2, fold-shift selectivity” value in [6] is on record as “neither 22a nor 27b showed any significant effect”. For the same compound, the “activity at H1” value in [8] is “significant activity”. Also, in data set [7], the “effect on M1, fold-shift selectivity” value was “neither 22a nor 27b showed any significant effect”. In addition, the “number of targets with modest activities” value in data set [9] (of the 68 targets) came out at 11 targets. Further, in [10], the “activity at NET” value was “significant activity”.
Take `Cn1cc(-c2ccc(CN3C(=O)C(=O)c4ccccc43)c(F)c2)cn1` [compound 2]: the EC50 in [11] was over 30 µM; in data set [12] (PAM) it was 0.83 µM; in [13] (vs. M2–M5), over 30 µM; in data set [14] (vs. M2–M5), over 30 µM; in data set [15] (vs. M2–M5), over 30 µM.
`O=C1C(=O)N(Cc2ccc(-c3ccccc3)cc2)c2ccc(OC(F)(F)F)cc21` [compound 4]: the EC50 in data set [12] (vs. M1–M4), in data set [13] (vs. M1–M4), in data set [14] (vs. M1–M4) and in data set [15] (vs. M1–M4) was over 30 µM in each case. For the same compound, in data set [16], the solubility entry is listed as “limited solubility”. Further, in data set [17], the logP was over 4.5.
On to `O=C1C(=O)N(Cc2ccc(Oc3ccccc3)cc2)c2ccc(OC(F)(F)F)cc21` [compound 5], for which the half-maximal effective concentration (EC50) in data set [12] (vs. M1–M4), in data set [13] (vs. M1–M4), in data set [14] (vs. M1–M4) and in [15] (vs. M1–M4) was over 30 µM throughout. Besides, the solubility result in data set [16] is “limited solubility”. The logP in data set [17] was over 4.5. Further, the “number of targets with significant activity (>50% inhibition at 10 µM)” value in [9] (of 68 targets, 10 µM) is listed as 32 targets.
With `O=C1C(=O)N(Cc2ccc(-c3ccccc3)cc2F)c2ccc(OC(F)(F)F)cc21` [compound 11], the “M5 PAM activity (in words)” value in data set [2] was “loss in both potency and efficacy”.
On the same count and under the same terms, as for `O=C1C(=O)N(Cc2c(F)cc(-c3ccccc3)cc2F)c2ccc(OC(F)(F)F)cc21` [compound 12], the entry is “loss in both potency and efficacy”; as for `O=C1C(=O)N(Cc2ccc3c(c2)OCO3)c2ccc(OC(F)(F)F)cc21` [compound 13], “highly efficacious M5 PAM of comparable potency to 4”.

Broadly, the EC50 is the concentration needed to bring the measured effect to its halfway point. By logP is commonly meant the decadic logarithm of the partition coefficient of the neutral form, usually between octanol and water.
